Rows were chosen to be rich in hits. Some 3.7% of all compounds tested hit in one or more screens of this group.
MT stabilizer: microtubule stabilizers in HeLa cells, primary screen, imaging, high-content imaging | HeLa tubulin immunostaining HCS, 24 h; share of cells brighter than vehicle mean+2SD | % tubulin-high responders, % at 10 µM | 200,000 tested, 0.83% active | AID 2205, 2009;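 active = plate Z-score above 3 for both tubulin-high and condensed-nucleus cell shares, with cell loss under 80%, at 10 µM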;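 also: anti alpha tubulin signal scored within the nucleus-defined area of each cell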
DTT redox prof: compounds producing H2O2 with reducing agent – biochemical, NIH compound library profiling, artefact control for MLSCN library redox annotation, primary screen; 200,000 tested, 0.03% active; AID 878, 2007; activation, % at 10 µM; DTT-dependent redox cycling H2O2, phenol red/HRP absorbance; 100% = 100 µM peroxide control, 0% = buffer;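 active = activation of at least 50% relative to the plate's high and low controls in the primary single-dose screen; inactive = activation below 50%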;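 also: compound incubated with DTT at 0.8 mM final as the reducing agent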
KCC2 mod: KCC2 cotransporter modulators, thallium flux, primary screen, cell-based, HEK293 KCC2, FluoZin-2 fluorescence, MLSMR. 190,000 tested, 2.2% active. B-score of Tl+ flux slope (higher = more flux/activation; lower = inhibition) at 10 µM. KCC2 cells, thallium flux FluoZin-2 fluorescence;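 active = thallium flux slope and its plate-corrected score both differing from the plate sample mean at a set confidence after two filtering rounds, in either direction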;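 also: slope of fluorescence scaled to starting intensity during 10 to 20 s after thallium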
b-catenin transl: modulators of beta-catenin nuclear translocation, primary screen, imaging, HeLa cells, immunofluorescence, high-content; nuclear translocation activity, % at 5 µM; 190,000 tested, 0.3% active; AID 1665, 2009;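 active = nuclear translocation activity above 50% at 5 µM, with a well cell count of 50 or more; inconclusive = wells under 50 cells across six images, flagged as toxic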;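 also: per-cell ratio of nuclear to cytoplasmic median beta-catenin stain intensity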
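Read-out: Nuclear/cytoplasmic beta-catenin signal ratio, % activation | Assay system: Human HeLa cell line | Times: 24 h compound exposure at 37°C, 5% CO2 | Signal: Fluorescence imaging of beta-catenin antibody stain plus DAPI | Dosing: 5 µM primary, 0.02–20 µM confirmation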
ROMK primary: ROMK potassium channel modulators, primary screen, cell-based, thallium flux, MLSMR library. ATP-sensitive inward rectifier potassium channel 1 (Homo sapiens), P48048. Tet-inducible ROMK, thallium flux fluorescence; actives lie on both sides. B-score at 10 µM. 130,000 tested, 2% active;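 active = signal ratio slope over the read window, or its plate-corrected B-score, at least 3 SD from the plate mean, either direction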;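 also: B-score of the F/F0 ratio slope over 7 to 12 s after thallium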
Target sequence (P48048 whole entry, looked up): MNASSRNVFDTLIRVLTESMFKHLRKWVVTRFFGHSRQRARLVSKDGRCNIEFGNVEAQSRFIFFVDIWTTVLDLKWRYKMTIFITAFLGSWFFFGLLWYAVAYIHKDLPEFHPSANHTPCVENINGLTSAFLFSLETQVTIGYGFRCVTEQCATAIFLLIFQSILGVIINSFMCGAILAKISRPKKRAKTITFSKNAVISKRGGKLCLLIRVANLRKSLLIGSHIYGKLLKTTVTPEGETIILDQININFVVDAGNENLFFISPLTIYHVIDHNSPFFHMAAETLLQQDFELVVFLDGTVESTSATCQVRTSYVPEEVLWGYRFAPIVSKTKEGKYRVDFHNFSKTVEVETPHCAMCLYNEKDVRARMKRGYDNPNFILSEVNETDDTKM
ROMK hit retest: ROMK channel modulator hit retest, confirmation, cell-based, thallium flux, duplicate, resupplied hits; shares compounds with ROMK primary; fluorescence ratio; active compounds read low; normalized thallium flux (F/F0 slope) at 10 µM; 3,000 tested, 54% active; AID 1917, 2009;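 active = Flux at 10 µM at least 3 SD below or above vehicle control mean in one or both replicates; inconclusive = no clear call, values can overlap the other calls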
Of the large screens only hits and unclear results are named; the others gave an inactive call (follow-up assays come after a bar, where shown).

N#CC1=C(N)Oc2c(ccc3cccnc23)C1c1cccnc1 (stereo not drawn)	MT stabilizer 22, b-catenin transl 56, ROMK primary 3.6 | ROMK hit retest inconclusive
Cc1ccc(CN2CCN(/N=C\C=C\c3ccccc3)CC2)cc1	none
CC(=O)Nc1ccc(/C=N/NC(=O)c2cccc(S(=O)(=O)N3CCOCC3)c2)cc1	none
COc1ccc(C(=O)N2CCN(Cc3nc(CC4CC4)no3)CC2)cc1	none
Cc1c(NC(=O)CSc2ccccc2F)c(=O)n(-c2ccccc2)n1C	ROMK primary -2.2 | ROMK hit retest inactive
Cc1ccc(-c2nnc(CSc3nnc(COc4ccccc4)n3-c3ccc(C)cc3)o2)cc1	none (no result: KCC2 mod)
O=C(CN(C1CCCCC1)S(=O)(=O)c1ccc(F)cc1)Nc1ccc2c(c1)OCO2	ROMK primary -3.3 | ROMK hit retest 0.064
CCOc1ccccc1CNc1nc2nc3c(c(=O)n2[nH]1)CCC3	none (no result: KCC2 mod, ROMK primary) | ROMK hit retest inactive
O=C(Nc1ccncc1)C1CCC(CNS(=O)(=O)c2cccc3nsnc23)CC1 (stereo not drawn)	none (no result: MT stabilizer, DTT redox prof)
CCc1cc(C(=O)N2CCCC(CCC(=O)N3CCN(c4ccccn4)CC3)C2)no1 (stereo not drawn)	none
CC(C)=CCC/C(C)=C/CCC(C)NCCN1CCNCC1 (stereo not drawn)	ROMK primary -3.3 (no result: KCC2 mod) | ROMK hit retest 0.054
Cc1cc(C)n2nc(SCC(=O)c3cc(C)n(-c4cc(C)on4)c3C)nc2n1	none (no result: KCC2 mod, ROMK primary) | ROMK hit retest inactive
Cc1ccc(N2C(=O)C3C4CC(=O)C(c5ccccc54)C3C2=O)cc1C (stereo not drawn)	none (no result: ROMK primary)
CC(C)c1nc2sc(C(=O)O)c(N)c2c2c1CCCC2	none (no result: MT stabilizer, DTT redox prof, ROMK primary)
Cc1ccc(-c2nnn(CC(=O)N(c3ccc4c(c3)OCCO4)C(C(=O)NCC3CCCO3)c3ccc(F)cc3)n2)o1 (stereo not drawn)	none
N#Cc1nc(-c2cccc3ccccc23)oc1NCCN1CCOCC1	none (no result: ROMK primary)
CC(=O)c1ccc2cccc3c2c1N=CN3C	none (no result: KCC2 mod, ROMK primary) | ROMK hit retest 0.049
O=C(N/N=C/c1ccc(Br)s1)c1ccncc1	none
COc1cccc(CNC(=O)CSCc2cnn(-c3ccccc3)c2-n2cccc2)c1OC	ROMK primary -3.3 (no result: b-catenin transl) | ROMK hit retest inactive
CC(C)(C)C(=O)c1cnc(Nc2ccccc2Cl)s1	ROMK primary 5.4 | ROMK hit retest inactive
Cc1ccc(-n2c(Cl)c(Cl)nc(Cl)c2=O)cc1	ROMK primary -4.7 | ROMK hit retest 0.047
O=C(NNC1=Nc2cccc3cccc1c23)c1ccc(Br)cc1	ROMK primary -3.4 | ROMK hit retest inactive
C[n+]1c2n(c3ccccc31)N=C(c1cc(C(C)(C)C)c(O)c(C(C)(C)C)c1)CS2	ROMK primary -5.5 | ROMK hit retest 0.039
CNc1oc(C)nc1S(=O)(=O)c1ccc(C)cc1	none (no result: KCC2 mod)
O=C1C(=O)N(O)C2CCCCC2N1O (stereo not drawn)	none (no result: ROMK primary)
NC(=O)C1=NOC(CNc2ncc(C(F)(F)F)cc2Cl)C1 (stereo not drawn)	ROMK primary 2.4 (no result: b-catenin transl) | ROMK hit retest inactive
COc1cc(NS(=O)(=O)c2cc(C)ccc2OC)c(OC)cc1Cl	none (no result: KCC2 mod, ROMK primary)
CCOc1ccccc1NC(=O)COC(=O)C(CC(C)C)N1C(=O)C2CC=CCC2C1=O (stereo not drawn)	none (no result: ROMK primary) | ROMK hit retest 0.063
CSc1ncccc1C(=O)OCC(=O)NC(C)C	none
COc1ccc(N2CCN(C(=O)Cc3ccc(Br)cc3)CC2)cc1	none (no result: MT stabilizer, DTT redox prof, ROMK primary)
CN(C)S(=O)(=O)N(CC(=O)N1CCC(Cc2ccccc2)CC1)c1ccccc1	none
COc1ccc(-c2nnnn2-c2ccc(F)cc2F)cc1	ROMK primary -3.3 | ROMK hit retest inconclusive
CCOC(=O)Cc1cnc(NC(=O)CSc2nc(N)cc(N)n2)s1	none
COCCC1CCCCN1Cc1cn(-c2ccccc2)nc1-c1ccc2c(c1)OCO2 (stereo not drawn)	ROMK primary -4.9 | ROMK hit retest 0.052
COc1cc(CC(=O)OCC(=O)Nc2sccc2C(N)=O)cc(OC)c1OC	none | ROMK hit retest 0.062
COc1ccc(C(=O)N2CCN(c3ccc([N+](=O)[O-])c(NCCc4ccc(OC)c(OC)c4)c3)CC2)cc1	none (no result: ROMK primary) | ROMK hit retest 0.06
COc1ccccc1N=Cc1c(C)c(C#N)c2[nH]c3ccccc3n2c1=O	ROMK primary -3.3 | ROMK hit retest 0.067
COc1ccc(/C=N\NC(=O)c2c(C)nc3ccc(Br)cn23)cc1	MT stabilizer 20, b-catenin transl 53, ROMK primary 2.3 | ROMK hit retest 0.098
CN(CCn1ccnc1)Cc1cn(-c2ccccc2)nc1-c1ccc2c(c1)OCO2	ROMK primary -4.6 | ROMK hit retest 0.052
C/C(=N\NC(=O)c1ccccc1NC(=O)c1ccc(Cl)cc1)c1ccncc1	none
CCN(CC)CC(=O)Nc1scc2c1c(=O)oc1ccccc12	none (no result: MT stabilizer, DTT redox prof, ROMK primary)
CCCCOc1ccc(CSCCN=C(N)N)cc1	ROMK primary -3.4 | ROMK hit retest 0.054
Cc1ccc(C)c(NC(=O)c2ccccc2O)c1	none
CCN1CCN(C(c2ccccc2)c2nnnn2Cc2ccc3c(c2)OCO3)CC1 (stereo not drawn)	none
Cc1oc(-c2ccc(Cl)cc2)cc1C(=O)/C(C#N)=C/Nc1ccccc1	none (no result: MT stabilizer, DTT redox prof, ROMK primary)
O=C1CS/C(=C/C(=O)c2ccccc2)N1	none (no result: KCC2 mod, ROMK primary)
COc1ccc(/C=C2\SC(=S)NC2=O)cc1OS(=O)(=O)c1ccc(NC(C)=O)cc1	none
N/C(=N/O)c1ccccc1N1CCC(Cc2ccccc2)CC1	ROMK primary -4.5 | ROMK hit retest inactive
O=C(NCCCN1CCOCC1)C(C(=O)NCCCN1CCOCC1)c1ncc(C(F)(F)F)cc1Cl	none
COc1ccc(NS(=O)(=O)c2cc(NC(=O)c3cc(F)c(F)c(F)c3F)ccc2N2CCCC2)cc1	none (no result: MT stabilizer, DTT redox prof, ROMK primary) | ROMK hit retest inactive
COc1cccc(/C(O)=C/c2nc3ccc(C(=O)NCCc4cccc(C)c4)cc3[nH]c2=O)c1	none (no result: ROMK primary) | ROMK hit retest 0.062
Cc1ccc(Cn2ccc(=O)c(Cc3c(Cl)cccc3Cl)c2C)cc1	none (no result: KCC2 mod, ROMK primary) | ROMK hit retest 0.049
CCn1c2ccccc2c2cc(NC(=O)c3ccc(Br)o3)ccc21	none (no result: b-catenin transl)
CCCCCCCCCn1c2c(c(=N)c3c1CCC3)CCC2	none (no result: ROMK primary) | ROMK hit retest 0.043
Nc1ncnc2c1ncn2CCNCCc1ccccc1	none (no result: KCC2 mod, ROMK primary) | ROMK hit retest inactive
O=C(NCc1ccccc1)c1onc(CSc2ccccc2)c1C(=O)NCC1CC1	none (no result: MT stabilizer, DTT redox prof, ROMK primary) | ROMK hit retest inactive
Cc1n[nH]c(=S)n1-c1ccc(Cl)cc1	none (no result: KCC2 mod, ROMK primary)
CCOC(=O)c1cc(-c2ccc(/C=N\n3cnnc3)o2)ccc1Cl	none (no result: ROMK primary) | ROMK hit retest 0.066
CC1CCN(C(C(=O)NC2CCCCC2)c2cc3c(cc2[N+](=O)[O-])OCO3)CC1 (stereo not drawn)	ROMK primary -3.1 | ROMK hit retest 0.06
Cc1ccc(C2C(C#N)=C(N)Oc3cc(C)oc(=O)c32)o1 (stereo not drawn)	none

Bioassay records as filed in PubChem.
